Measured values published in publication PMC4327868 (Chemical research in toxicology, 2013).

What was measured:
Assay type in all cases: cell-based
PC6-3 cells [1] = assay: Extracellular dopamine metabolites; details: 300 μM
How it was run: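 NGF-differentiated PC6-3 cells were given test compound (0, 10, 25, 50, 100 or 300 μM; 0.6% DMSO) in HEPES-buffered saline, pH 7.4. Extracellular aliquots taken at 0, 1 and 4 h went into 5% perchloric acid and were centrifuged. DOPAL, DOPAC and DOPET were run on isocratic C18 HPLC (0.1% TFA, 6% ACN), read at 202/280 nm, and quantified against standard curves. Mean ± SD, n = 3.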

PC6-3 cells [2] = assay: DA-supplemented dopamine metabolism; details: 10 μM dieldrin, cells spiked with 100 μM DA 15 min prior, 4 h, vs control
How it was run: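 PC6-3 cells seeded at 6 × 10^4 cells/well, NGF-differentiated (50 ng/mL, 4 days), and given 100 μM DA 15 min before 4 h exposure to test compound (10, 30, 100 or 300 μM) in HEPES-buffered saline. Extracellular DOPAL was measured by capillary C18 HPLC with photodiode-array detection and quantified against a standard curve. Reported as % control; mean ± SEM, n = 3 or 4.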

PC6-3 cells [3] = assay: Cytotoxicity by lactate dehydrogenase; details: 4 h, even at high concentrations (900 μM)

In the case of `ClC1=C(Cl)C2(Cl)C3CC4OC4CC3C1(Cl)C2(Cl)Cl` (stereo not drawn) [desmethylene dieldrin, 1,8,9,10,11,11-Hexachloro-4,5-epoxy-2,3-7,6-endotricyclo[6.2.1.0^2,7]undec-9-ene], the “increase of extracellular DOPAL concentration” value (PC6-3 cells [1]) is reported as 10 fold.

In the case of `ClC1=C(Cl)[C@]2(Cl)[C@@H]3[C@@H]4C[C@@H]([C@H]5O[C@@H]45)[C@@H]3[C@@]1(Cl)C2(Cl)Cl` [dieldrin], the “increase in extracellular DOPAL levels” value (PC6-3 cells [2]) is reported as about 200%.

For `ClC1=C(Cl)C2(Cl)C3C4CC(C5OC45)C3C1(Cl)C2(Cl)Cl` (stereo not drawn) [endrin], the “cytotoxicity (LDH release)” value (PC6-3 cells [3]) was “no cytotoxicity”.
